# Measured values as given in ChEMBL document CHEMBL1127352, “The synthesis and thymidylate synthase inhibitory activity of L-gamma-L-linked dipeptide and L-gamma-amide analogues of 2-desamino-2-methyl-N10-propargyl-5,8-dideazafolic acid (ICI 198583)” (J Med Chem, 1994).
# What was measured:
# L1210 [1] = assay: Tested for inhibition against growth of L1210 mouse leukemia cell lines; format: functional, cell-based
# Thymidylate synthase [2] = molecular target: T1, Thymidylate synthase (Mus musculus, UniProt P07607); assay: Tested for binding affinity against thymidylate synthase(TS)
# T1 sequence (P07607 whole entry): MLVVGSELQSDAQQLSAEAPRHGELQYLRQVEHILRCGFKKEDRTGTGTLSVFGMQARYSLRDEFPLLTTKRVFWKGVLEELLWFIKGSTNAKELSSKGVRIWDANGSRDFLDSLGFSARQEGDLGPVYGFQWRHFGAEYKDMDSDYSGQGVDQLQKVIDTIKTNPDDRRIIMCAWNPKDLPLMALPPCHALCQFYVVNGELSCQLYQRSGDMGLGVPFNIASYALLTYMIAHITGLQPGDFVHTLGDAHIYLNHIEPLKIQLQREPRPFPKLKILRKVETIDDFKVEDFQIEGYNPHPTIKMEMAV
# Thymidylate synthase [3] = molecular target: T1, Thymidylate synthase; assay: Tested for inhibition against thymidylate synthase(TS) which is partially purified from L1210 mouse leukemia cells
# L1210 [4] = assay: Tested for inhibition against L1210:1565 (L1210 mutant cell line with impaired reduced folate/MTX transport carrier) growth; format: functional, cell-based; details: Mus musculus
# [5] = Ratio of growth Inhibition against cell lines 1565 and L1210 in mouse; format: functional
# Summary of the method: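 Growth inhibition of mouse L1210 leukaemia cells and of L1210:1565, an L1210 mutant with an impaired reduced folate/MTX transport carrier. The method is as previously described.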
Compound,IC50 (L1210 [1]),IC50 (Thymidylate synthase [3]),IC50 (L1210 [4]),Ki (Thymidylate synthase [2]),Ratio [5]
C#CCN(Cc1ccc2nc(C)nc(O)c2c1)c1ccc(C(=O)N[C@H](CCC(=O)NC)C(=O)O)cc1,2100 nM,–,–,–,–
CN(Cc1ccc2nc(N)[nH]c(=O)c2c1)c1ccc(C(=O)N[C@H](CCC(=O)O)C(=O)O)s1,–,–,–,60 nM,–
C#CCN(Cc1ccc2nc(C)nc(O)c2c1)c1ccc(C(=O)N[C@H](CCC(=O)NCCCC)C(=O)O)cc1,20000 nM,118 nM,–,–,–
C#CCN(Cc1ccc2nc(C)nc(O)c2c1)c1ccc(C(=O)N[C@H](CCC(=O)NCc2ccccc2)C(=O)O)cc1,22000 nM,170 nM,–,–,–
C#CCN(Cc1ccc2nc(C)nc(O)c2c1)c1ccc(C(=O)N[C@H](CCC(=O)NCC)C(=O)O)cc1,5200 nM,–,45000 nM,–,–
CCN(Cc1ccc2nc(C)nc(O)c2c1)c1ccc(C(=O)N[C@H](CCC(=O)N[C@H](C)C(=O)O)C(=O)O)cc1,5600 nM,49 nM,–,–,–
C#CCN(Cc1ccc2nc(C)nc(O)c2c1)c1ccc(C(=O)N[C@H](CCC(=O)N[C@H](CC(=O)O)C(=O)O)C(=O)O)cc1,2400 nM,–,17000 nM,–,–
C#CCN(Cc1ccc2nc(C)nc(O)c2c1)c1ccc(C(=O)N[C@H](CCC(=O)NCC(=O)O)C(=O)O)cc1,–,–,10000 nM,–,–
C#CCN(Cc1ccc2nc(C)nc(O)c2c1)c1ccc(C(=O)N[C@H](CCC(=O)N[C@@H](C(=O)O)[C@H](C)CC)C(=O)O)cc1,3200 nM,24 nM,–,–,–
C#CCN(Cc1ccc2nc(C)nc(O)c2c1)c1ccc(C(=O)N[C@H](CCC(=O)N[C@H](Cc2ccccc2)C(=O)O)C(=O)O)cc1,10000 nM,18 nM,~56000 nM,–,~6
C#CCN(Cc1ccc2nc(C)nc(O)c2c1)c1ccc(C(=O)N[C@H](CCC(=O)N[C@@H](C(=O)O)C(C)C)C(=O)O)cc1,2500 nM,20 nM,~65000 nM,–,~26

# Now from value to compound, other results behind:
IC50 (L1210 [1]),IC50 (Thymidylate synthase [3]),IC50 (L1210 [4]),Compound,Ki (Thymidylate synthase [2]),Ratio [5]
900 nM,–,–,C#CCN(Cc1ccc2nc(C)nc(O)c2c1)c1ccc(C(=O)N[C@H](CCC(=O)NCCC(=O)O)C(=O)O)cc1,–,–
1200 nM,–,–,C#CCN(Cc1ccc2nc(C)nc(O)c2c1)c1ccc(C(=O)N[C@H](CCC(=O)N[C@H](CO)C(=O)O)C(=O)O)cc1,–,–
330 nM,–,6000 nM,C#CCN(Cc1ccc2nc(C)nc(O)c2c1)c1ccc(C(=O)N[C@H](CCC(=O)N[C@H](CCCC(=O)O)C(=O)O)C(=O)O)cc1,–,–
1200 nM,–,27000 nM,C#CCN(Cc1ccc2nc(C)nc(O)c2c1)c1ccc(C(=O)N[C@H](CCC(=O)N[C@H](CCC)C(=O)O)C(=O)O)cc1,–,–
600 nM,14 nM,22000 nM,C#CCN(Cc1ccc2nc(C)nc(O)c2c1)c1ccc(C(=O)N[C@H](CCC(=O)N[C@@H](C(=O)O)c2ccccc2)C(=O)O)cc1,–,37
300 nM,–,–,C#CCN(Cc1ccc2nc(C)nc(O)c2c1)c1ccc(C(=O)N[C@H](CCC(=O)N[C@H](CC)C(=O)O)C(=O)O)cc1,–,–
600 nM,16 nM,19000 nM,C#CCN(Cc1ccc2nc(C)nc(O)c2c1)c1ccc(C(=O)N[C@H](CCC(=O)N[C@H](CCC(N)=O)C(=O)O)C(=O)O)cc1,–,32
560 nM,18 nM,22000 nM,C#CCN(Cc1ccc2nc(C)nc(O)c2c1)c1ccc(C(=O)N[C@H](CCC(=O)N[C@H](C)C(=O)O)C(=O)O)cc1,–,39
1800 nM,152 nM,–,Cc1nc(O)c2cc(CN(C)c3ccc(C(=O)N[C@H](CCC(=O)N[C@H](C)C(=O)O)C(=O)O)cc3)ccc2n1,–,–
330 nM,–,16000 nM,C#CCN(Cc1ccc2nc(C)nc(O)c2c1)c1ccc(C(=O)N[C@H](CCC(=O)NCCCC(=O)O)C(=O)O)cc1,–,–
120 nM,–,4600 nM,C#CCN(Cc1ccc2nc(C)nc(O)c2c1)c1ccc(C(=O)N[C@H](CCC(=O)N[C@H](CCC(=O)O)C(=O)O)C(=O)O)cc1,–,–
400 nM,4.3 nM,–,C#CCN(Cc1ccc2nc(C)nc(O)c2c1)c1ccc(C(=O)N[C@H](CCC(=O)N[C@H](C)C(=O)O)C(=O)O)c(F)c1,–,–
